# The source made the active and inactive calls. The calls are words filed in the database; no cut-off is given here.
# Assays:
# Mus musculus [1] = species: Mus musculus; assay: Skin scaling in mice at mid dose 2 with Hypervitaminosis; 0/16; type: functional, organism-based
# In short: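 Male B6D2F1 mice were dosed daily by gavage in corn oil and observed for skin scaling of the ears, mouth, nose, eyelids, feet, tail or ventral body. Results are given as affected animals over animals in the group, with the day of first observation.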
# Mus musculus [2] = species: Mus musculus; assay: Compound total dose to termination (day 25/65) in mid dose 2; type: functional
# In short: (§1)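 Male B6D2F1 mice given daily oral gavage in corn oil; dosages increased during the study (day 30 or day 51 depending on compound). Cumulative dose in mg/kg administered up to termination (day 65, or day 25 for TTNPB 0.01/0.05 mg/kg/day groups).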
# Mus musculus [3] = species: Mus musculus; assay: Effect of compound on thymus to body weight ratios in mice at high dose on day 65; type: functional
# In short: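 Male B6D2F1 mice were dosed daily by gavage in corn oil, with TTNPB given at 0.1–0.8 or 0.01/0.05 mg/kg/day. Thymus-to-body weight ratio (×1000) was taken at necropsy on day 65 against vehicle 1, or on day 25 for the 0.01/0.05 groups against vehicle 2. Mean ± SD of 4–8 animals, reported as % difference from vehicle.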
# Mus musculus [4] = species: Mus musculus; assay: Effect of compound on serum triglycerides levels in mice at low dose on day 8; type: functional
# In short: (§2)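 Male B6D2F1 mice were gavaged daily with compound in corn oil at low, mid 1, mid 2 or high dose. Serum triglycerides and circulating white blood cells were measured on the stated day (8, 29, 36, 65). Values are group mean ± SD expressed as % relative to corn-oil vehicle, with significance at p ≤ 0.05.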
# Mus musculus [5] = species: Mus musculus; assay: Avoiding pressure on limbs in mice at low dose with Hypervitaminosis; 0/16; type: functional, organism-based; settings: Limb
# Mus musculus [6] = species: Mus musculus; assay: Average number of fractures per mouse at mid dose 1
# Mus musculus [7] = species: Mus musculus; assay: Effect of compound on white blood cells levels in mice at high dose on day 65; type: functional; in short: as §2
# Mus musculus [8] = species: Mus musculus; assay: Compound total dose to termination (day 25/65) in mid dose 1; type: functional; in short: as §1
# Mus musculus [9] = species: Mus musculus; assay: Effect of compound on serum triglycerides levels in mice at low dose on day 29; type: functional
# In short: (§3)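 Male B6D2F1 mice dosed daily by oral gavage in corn oil at low, mid 1, mid 2 or high dose. Blood sampled on set days (8, 29, 36, 65) for clinical chemistry, serum alkaline phosphatase and triglycerides. Group mean ± SD reported as % relative to vehicle 1; significance p < 0.05 versus corn oil vehicle.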
# Mus musculus [10] = species: Mus musculus; assay: Effect of compound on serum Alkaline phosphatase levels in mice at low dose on day 29; type: functional; in short: as §3
# Mus musculus [11] = species: Mus musculus; assay: Effect of compound on serum triglycerides levels in mice at low dose on day 36; type: functional; in short: as §3
# Mus musculus [12] = species: Mus musculus; assay: Effect of compound on serum triglycerides levels in mice at mid dose 2 on day 29; type: functional; in short: as §2
# Mus musculus [13] = species: Mus musculus; assay: Enlarged lymph in gross pathological observations in mice with hypervitaminosis A in mice at high dose with gross observations/total number of mice in group; 1/16; type: functional, organism-based
# Mus musculus [14] = species: Mus musculus; assay: Effect of compound on right testicle to body weight ratios in mice at high dose on day 65; type: functional
# In short: (§4)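 Male B6D2F1 mice dosed daily by gavage with compound in corn oil; vehicle 1 (corn oil) controls run to termination on day 65. Low, mid 1, mid 2 and high dose groups, with dosage increases partway through the study. Organ-to-body weight ratios (×1000) taken at necropsy on day 65, reported as mean ± SD for 4 to 8 animals and as % difference from vehicle.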
# Mus musculus [15] = species: Mus musculus; assay: Effect of compound on serum Alkaline phosphatase levels in mice at high dose on day 65; type: functional; in short: as §3
# Mus musculus [16] = species: Mus musculus; assay: Effect of compound on adrenal to body weight ratios in mice at high dose on day 65; type: functional; in short: as §4
# Mus musculus [17] = species: Mus musculus; assay: Skin scaling in mice at high dose with Hypervitaminosis; 2/16; type: functional, organism-based
# Mus musculus [18] = species: Mus musculus; assay: (§5) Mortality rate in mice in high dose; type: functional
# In short: (§6)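 Male B6D2F1 mice given compound daily by gavage in corn oil at the stated dose levels, with corn oil vehicle controls. Deaths counted as animals found dead or sacrificed moribund, with day(s) of death recorded. Heteroarotinoid groups ran to day 65 and low-dose reference groups to day 25.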
# Mus musculus [19] = species: Mus musculus; assay: Alopecia in mice observed at high dose with Hypervitaminosis; 4/16; type: functional, organism-based
# Mus musculus [20] = species: Mus musculus; assay: Effect of compound on Spleen to body weight ratios in mice at high dose on day 65; type: functional; in short: as §4
# Mus musculus [21] = species: Mus musculus; assay: Effect of compound on Spleen to body weight ratios in mice at low dose on day 65; type: functional; in short: as §4
# Mus musculus [22] = species: Mus musculus; assay: Avoiding pressure on limbs in mice at mid dose 2 with Hypervitaminosis; 0/16; type: functional, organism-based; settings: Limb
# Mus musculus [23] = species: Mus musculus; assay: Compound total dose to termination (day 25/65) in high dose; type: functional; in short: as §1
# Mus musculus [24] = species: Mus musculus; assay: Effect of compound on serum Alkaline phosphatase levels in mice at mid dose 1 on day 65; type: functional; in short: as §3
# Mus musculus [25] = species: Mus musculus; assay: Effect of compound on serum triglycerides levels in mice at mid dose 1 on day 8; type: functional; in short: as §2
# Mus musculus [26] = species: Mus musculus; assay: Fracture incidence in mouse at low dose; 0/8
# Mus musculus [27] = species: Mus musculus; assay: Enlarged spleen in Gross pathological observations in mice with hypervitaminosis A at low dose with gross observations/total number of mice in group; 0/16; type: functional, organism-based
# [28] = Mortality rate in mice in mid dose 2; type: ADME; settings: mouse, in vivo; in short: as §6
# [29] = Mortality rate in mice in low dose; type: ADME; settings: mouse, in vivo; in short: as §6
# Mus musculus [30] = species: Mus musculus; assay: Effect of compound on serum Alkaline phosphatase levels in mice at mid dose 2 on day 36; type: functional; in short: as §3
# Mus musculus [31] = species: Mus musculus; assay: Skin scaling in mice at mid dose 1 with Hypervitaminosis; 1/16; type: functional, organism-based
# Mus musculus [32] = species: Mus musculus; assay: Avoiding pressure on limbs in mice at high dose with Hypervitaminosis; 0/16; type: functional, organism-based; settings: Limb
# [33] = as §5; type: ADME; settings: mouse, in vivo; in short: as §6
# Mus musculus [34] = assay: Alopecia observed at 0.2 mg/kg/day dose with hypervitaminosis; 10/16; type: functional, organism-based
# [35] = Mortality rate in mice at 0.1 mg/kg/day; range (12-24); type: ADME, organism-based; settings: mouse, in vivo; in short: as §6
# Mus musculus [36] = assay: Average number of fractures per mouse at 0.05 mg/kg/day
# Mus musculus [37] = assay: Effect of compound on adrenal to body weight ratios in mice at 0.05 mg/kg/day dose; measured on day 25
# Mus musculus [38] = assay: Enlarged lymph in gross pathological observations with hypervitaminosis A in mice at 0.4 mg/kg/day dose with gross observations/total number of animals in group; 12/16; type: functional, organism-based
# Mus musculus [39] = assay: Effects of retinoids on thymus to body weight ratios in mice at 0.05 mg/kg/day dose
# Mus musculus [40] = assay: Alopecia observed at 0.05 mg/kg/day dose in mice with hypervitaminosis; 8/8; type: functional, organism-based
# Mus musculus [41] = assay: Enlarged spleen in Gross pathological observations with hypervitaminosis A at 0.8 mg/kg/day dose with gross observations/total number of animals in group; 0/16; type: functional, organism-based
# Mus musculus [42] = species: Mus musculus; assay: Effect of compound on serum Alkaline phosphatase levels in mice at low dose on day 36; type: functional; in short: as §3
# Mus musculus [43] = species: Mus musculus; assay: Enlarged lymph in gross pathological observations in mice with hypervitaminosis A in mice at high dose with gross observations/total number of mice in group; 8/16; type: functional, organism-based
# Mus musculus [44] = species: Mus musculus; assay: Fracture incidence in mouse at high dose; 4/7
# Mus musculus [45] = species: Mus musculus; assay: Enlarged lymph in gross pathological observations in mice with hypervitaminosis A at mid dose 1 with gross observations/total number of mice in group; 6/16; type: functional, organism-based
Compound,Activity (Mus musculus [1]),Total dose (Mus musculus [2]),Activity (Mus musculus [3]),Activity (Mus musculus [4]),Activity (Mus musculus [5]),Activity (Mus musculus [6]),Activity (Mus musculus [7]),Total dose (Mus musculus [8]),Activity (Mus musculus [9]),Activity (Mus musculus [10]),Activity (Mus musculus [11]),Activity (Mus musculus [12]),Activity (Mus musculus [13]),Activity (Mus musculus [14]),Activity (Mus musculus [15]),Activity (Mus musculus [16]),Activity (Mus musculus [20]),Activity (Mus musculus [21]),Activity (Mus musculus [22]),Total dose (Mus musculus [23]),also measured
CC(/C=C/C=C(\C)c1ccc2c(c1)C(C)(C)CCO2)=C\C(=O)O,inactive,828.4 mg/kg,1.3,96.8,inactive,0,3.7,414.2 mg/kg,179.4,96.8,187.1,159.3,inactive,3,156.8,0.4,3,2.3,inactive,3106.5 mg/kg,Activity (Mus musculus [17]): inactive; Mortality (Mus musculus [18]): 0 day of death; Activity (Mus musculus [19]): Weak activity; Activity (Mus musculus [24]): 127.1; Activity (Mus musculus [25]): 97.2; Activity (Mus musculus [26]): inactive; Activity (Mus musculus [27]): inactive
CC(/C=C/C=C(\C)c1ccc2c(c1)C(C)(C)CCS2)=C\C(=O)O,inactive,828.4 mg/kg,1.5,97.5,inactive,,4.18,414.2 mg/kg,176.4,94.9,194.9,153.4,inactive,2.7,159,2.6,2.6,,inactive,3106.5 mg/kg,Mortality [28]: 0 day of death; Mortality [29]: 0 day of death; Activity (Mus musculus [30]): 75.6; Activity (Mus musculus [31]): inactive; Activity (Mus musculus [32]): inactive; Mortality [33]: 0 day of death; Activity (Mus musculus [25]): 97.6; Activity (Mus musculus [26]): inactive; Activity (Mus musculus [27]): inactive
C/C(=C\c1ccc(C(=O)O)cc1)c1ccc2c(c1)C(C)(C)CCC2(C)C,,,,,,,,,,,,,,,,,,,,,Activity (Mus musculus [34]): Weak activity; Mortality [35]: 7 day of death; Activity (Mus musculus [36]): 3.3; Activity (Mus musculus [37]): Toxic; Activity (Mus musculus [38]): Active; Activity (Mus musculus [39]): Toxic; Activity (Mus musculus [40]): Active; Activity (Mus musculus [41]): inactive
C/C(=C\c1ccc(C(=O)O)cc1)c1ccc2c(c1)C(C)(C)CCO2,,,,,,1.9,,,,,,,,,,,,3.6,,,Activity (Mus musculus [42]): 77.4; Mortality [28]: 4 day of death; Mortality [29]: 0 day of death; Activity (Mus musculus [43]): Weak activity; Activity (Mus musculus [44]): Weak activity; Activity (Mus musculus [30]): 93.3; Mortality [33]: 8 day of death; Activity (Mus musculus [24]): 123.1; Activity (Mus musculus [45]): Weak activity
